Reference: PMC8817670 (Journal of medicinal chemistry, 2021)
Like-named read-outs stand apart in the source and are kept apart here.

What was measured:
TSPO in rat kidney [1] = target: T1, TSPO in rat kidney (Rattus norvegicus, UniProt P16257); test: [3H]PK11195 displacement binding, rat kidney membranes; settings: for lipE rat kidney: lipE = pKi – logD
[2] = target: TSPO in human U87MG cells (Homo sapiens, UniProt P30536); test: [3H]PK11195 displacement binding, human U87MG cell membranes; settings: for lipE human U87MG: lipE = pKi – logD
[3] = test system: human cerebellum TSPO, LAB genotype; test: [3H]PK11195 binding assay, human cerebellum homogenates, LAB genotype; settings: human cerebellum genotype sensitivity in vitro
[4] = target: T2, human cerebellum TSPO, LAB genotype (Homo sapiens, UniProt P30536); test: as above
Measurement of logD = assay type: physicochemical; settings: for logD7.4: n-octanol / sodium phosphate buffer pH 7.4, RT, n = 6; for logD: n-octanol/sodium phosphate buffer, pH 7.4
Procedure, shortened: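 Shake-flask partition of each radiolabelled test compound between 1-octanol and sodium phosphate buffer (pH 7.4) at room temperature; logD taken from the distribution coefficient of radioactivity between the two phases.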

[5] = target: T3, human cerebellum TSPO, HAB genotype (Homo sapiens, UniProt P30536); test: [3H]PK11195 binding assay, human cerebellum homogenates, HAB genotype; settings: for lipE HAB: lipE = pKi – logD
TSPO in rat kidney [6] = target: T1, TSPO in rat kidney; settings: cited from earlier work
[7] = target: T3, human cerebellum TSPO, HAB genotype; settings: cited from earlier work
[8] = test system: human cerebellum TSPO, LAB genotype; settings: cited from earlier work
[9] = target: T2, human cerebellum TSPO, LAB genotype; settings: read-out: LAB Ki; cited from earlier work
[10] = cited from earlier work
TSPO in the mouse brain = TSPO in the mouse brain (Mus musculus, UniProt P50637); test: PET imaging of radioligands in mouse brain, baseline and PK11195 preblock; assay type: in vivo
[11] = read-out: rat kidney Ki, [3H]PK11195 1 nM, 90 min at 0 °C, n = 3
[12] = read-out: human U87MG Ki, [3H]PK11195 1 nM, 90 min at 0 °C, n = 3
[13] = read-out: LAB Ki, human cerebellum, three LAB subjects, 1 h at 37 °C
[14] = read-out: HAB Ki, human cerebellum, three HAB subjects, 1 h at 37 °C
[15] = lipE = pKi – logD, data from ref 27

T3 sequence (P30536 whole entry): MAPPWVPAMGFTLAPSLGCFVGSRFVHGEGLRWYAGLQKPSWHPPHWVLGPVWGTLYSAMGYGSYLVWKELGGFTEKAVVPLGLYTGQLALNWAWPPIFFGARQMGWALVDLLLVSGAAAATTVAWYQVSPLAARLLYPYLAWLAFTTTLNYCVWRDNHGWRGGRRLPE
Chain of TSPO in human U87MG cells (P30536 whole entry): as above
T2 sequence (P30536 2-169): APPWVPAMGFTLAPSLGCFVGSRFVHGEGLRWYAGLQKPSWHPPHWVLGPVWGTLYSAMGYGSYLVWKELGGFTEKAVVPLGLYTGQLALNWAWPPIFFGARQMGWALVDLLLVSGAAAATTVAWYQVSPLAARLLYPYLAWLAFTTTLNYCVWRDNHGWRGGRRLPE

Structure (SMILES)	lipE rat kidney (TSPO in rat kidney [1])	Ki (TSPO in rat kidney [1]; [11])	lipE human U87MG [2]	Ki [2, 12]	LAB to HAB Ki ratio [3]	Ki [4, 13]	logD7.4 (Measurement of logD)	lipE HAB [5]	Ki [5, 14]	Ki (TSPO in rat kidney [1])	Ki [2]	Ki [4]	logD (Measurement of logD)	Ki [5]	other results
CC[C@@H](C)N(C)C(=O)c1nc(-c2ccccc2F)c2ccccc2n1 [3a, (R)-(N-sec-Butyl)-4-(2-fluorophenyl)-N-methylquinazoline-2-carboxamide]	5.34	4.19 ± 0.35 nM	5.21	5.64 ± 0.66 nM	2.78	25 ± 11.6 nM	3.04 ± 0.03	5.01	9 ± 9.5 nM						
CC[C@@H](C)N(C)C(=O)c1nc(-c2cccc(F)c2)c2ccccc2n1 [3b, (R)-(N-sec-Butyl)-4-(3-fluorophenyl)-N-methylquinazoline-2-carboxamide]	5.20	5.17 ± 0.63 nM	5.20	5.09 ± 0.65 nM	2.74	24.9 ± 12.7 nM	3.09 ± 0.01	4.95	9.1 ± 8.1 nM						
CC[C@@H](C)N(C)C(=O)c1nc(-c2ccc(F)cc2)c2ccccc2n1 [3c, (R)-(N-sec-Butyl)-4-(4-fluorophenyl)-N-methylquinazoline-2-carboxamide]	5.12	7.41 ± 0.82 nM	5.14	7.03 ± 0.66 nM	2.91	44.5 ± 34.4 nM	3.01 ± 0.02	4.81	15.3 ± 10.3 nM						
CC[C@@H](C)N(C)C(=O)c1nc(-c2ccccc2C(F)(F)F)c2ccccc2n1 [3d, (R)-N-(sec-Butyl)-N-methyl-4-(2-(trifluoromethyl)phenyl)-quinazoline-2-carboxamide]	5.18		5.25		5.46					3.74 ± 0.1 nM	3.18 ± 0.17 nM	37.1 ± 30.2 nM	3.25 ± 0.03	6.8 ± 8.1 nM	
CC[C@@H](C)N(C)C(=O)c1nc(-c2cccc(C(F)(F)F)c2)c2ccccc2n1 [3e, (R)-N-(sec-Butyl)-N-methyl-4-(3-(trifluoromethyl)phenyl)-quinazoline-2-carboxamide]	5.14		5.21		1.98			4.02		1.44 ± 0.21 nM	1.19 ± 0.17 nM	36.9 ± 38.5 nM	3.71 ± 0.03	18.6 ± 15.7 nM	
CC[C@@H](C)N(C)C(=O)c1nc(-c2ccc(C(F)(F)F)cc2)c2ccccc2n1 [3f, (R)-N-(sec-Butyl)-N-methyl-4-(4-(trifluoromethyl)phenyl)-quinazoline-2-carboxamide]	4.43		4.69		0.8			4.37		4.39 ± 0.14 nM	2.42 ± 0.66 nM	4 ± 5 nM	3.93 ± 0.01	5 ± 3.9 nM	
CC[C@@H](C)N(C)C(=O)c1nc(-c2ccccc2Cl)c2ccccc2n1 [ER176, (R)-N-(sec-butyl)-4-(2-chlorophenyl)-N-methylquina-zoline-2-carboxamide]															lipE rat kidney (TSPO in rat kidney [6]; [15]): 4.96; Ki (TSPO in rat kidney [6]; read-out: rat kidney Ki): 3.1 ± 0.3 nM; lipE HAB [7, 15]: 5.28; Ki ([7]; read-out: HAB Ki): 1.48 nM; LAB to HAB Ki ratio [8]: 1.28; Ki [9]: 1.89 nM; logD7.4 [10]: 3.55 ± 0.02
CCC(C)N(C)C(=O)c1cc2ccccc2c(-c2ccccc2Cl)n1 (stereo not shown) [PK11195, reference compound]							3.97 ± 0.02								
CC[C@@H](C)N([11CH3])C(=O)c1nc(-c2ccccc2Cl)c2ccccc2n1 [[^11C]ER176]															blocking effect of PK11195 on brain uptake (TSPO in the mouse brain; PK11195 5 mg/kg i.v. preblock, baseline vs preblock, 80–100 min): 72%; peak radioactivity uptake in the brain (TSPO in the mouse brain; mouse whole brain, baseline, i.v. injection): around 1.0 SUV; estimated brain TSPO occupancy at baseline (TSPO in the mouse brain; occupancy by carrier, estimated from brain concentration and molar activity): 2.6%
